Screening results from PubChem.
Only some compounds are listed: those with a hit (about 3.5% of all), similar ones and a draw of the others.
ABCB1 inh: blocks JC-1 efflux by human ABCB1 transporter; P08183; CCRF-Adr cells, flow cytometry; inhibition, % at 6.6 µM; actives 0.067% (n = 190,000); AID 1326; in the data active means inhibition above about 40%;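 further: 0% = vehicle and 100% = reference inhibitor; higher value means more JC-1 retained so stronger ABCB1 efflux block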
MEKK2wt PB1 HTS: raises or lowers MEK5 binding to wildtype human MEKK2 PB1 domain | Q9Y2U5 | binding response (% of control), % at 10 µM | bead flow cytometry, Alexa488-MEK5 binding to MEKK2 WT; actives lie on both sides | actives 1.1% (n = 290,000); in the data active means binding response below about 67% or above about 130%
ABCG2 block: human ABCG2 inhibition, ABCB1 as counter-screen. Q9UNQ0. actives 0.1% (n = 190,000). AID 1325. IgMXP3 cells, JC-1 efflux, flow cytometry. inhibition, % at 6.6 µM;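 active means inhibition above 80%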;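 further: 0% = DMSO and 100% = nicardipine control wells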
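material = IgMXP3 (ABCG2) plus far-red-tagged CCRF-Adr (ABCB1) cells | amount = 3 million cells/mL, equal mix of both lines | also added = JC-1 transporter substrate | dosing = one concentration, 6.6 µM final | schedule = 10 min at 25 °C | measured by = flow cytometric JC-1 green MFI at 530 nm | read-out basis = percent efflux inhibition, scaled nicardipine 100% to DMSO 0%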
MEKK3 PB1 HTS: raises or lowers MEK5 binding to the human MEKK3 PB1 domain | Q99759 | actives 1.4% (n = 290,000) | bead-based flow cytometry, Alexa488-MEK5 binding to MEKK3; actives lie on both sides; 0 = blocked by unlabeled MEK5, 100 = vehicle | AID 1529 | binding response (% of control), % at 10 µM;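 active means binding response more than 3 SD above or below the average of its plate-row segment, actives on both sides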;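 further: Alexa488 bead fluorescence after subtracting the streptavidin-only scavenger bead signal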
Target sequence (Q99759 whole entry, looked up, the tested form may be a part): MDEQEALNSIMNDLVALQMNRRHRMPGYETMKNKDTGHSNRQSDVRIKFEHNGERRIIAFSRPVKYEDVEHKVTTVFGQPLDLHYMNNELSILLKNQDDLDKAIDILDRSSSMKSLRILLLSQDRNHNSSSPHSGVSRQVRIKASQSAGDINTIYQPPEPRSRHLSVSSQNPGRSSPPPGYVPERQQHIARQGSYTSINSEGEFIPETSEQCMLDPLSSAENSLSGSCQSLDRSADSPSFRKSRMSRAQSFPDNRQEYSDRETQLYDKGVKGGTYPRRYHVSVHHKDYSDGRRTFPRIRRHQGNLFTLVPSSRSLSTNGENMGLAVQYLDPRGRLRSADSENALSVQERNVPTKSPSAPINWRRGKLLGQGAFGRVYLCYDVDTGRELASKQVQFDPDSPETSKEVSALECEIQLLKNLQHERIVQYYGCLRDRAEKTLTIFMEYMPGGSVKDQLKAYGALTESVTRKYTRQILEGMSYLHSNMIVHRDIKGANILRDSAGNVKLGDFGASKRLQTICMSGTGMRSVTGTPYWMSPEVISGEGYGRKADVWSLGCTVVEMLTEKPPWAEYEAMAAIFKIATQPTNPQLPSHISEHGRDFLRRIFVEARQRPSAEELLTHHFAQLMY
MEKK2mut PB1 HTS: signal of MEK5 binding to mutant human MEKK2 PB1 domain; actives 0.35% (n = 290,000); AID 1530; percent response, % at 10 µM; bead flow cytometry, Alexa488-MEK5 binding to MEKK2 mutant; in the data active means percent response above about 24%, passing the limit was not always enough
WT yeast gro inh: growth inhibition of WT yeast, mitochondrial fusion screen. actives 2.1% (n = 190,000). inhibition, % at 10 µM. mitochondrial fusion phenotypic screen, WT strain; in the data active means inhibition above about 58%; tested in S. cerevisiae
* hit, by the source's call; / = no result given.

SMILES	ABCB1 inh	MEKK2wt PB1 HTS	ABCG2 block	MEKK3 PB1 HTS	MEKK2mut PB1 HTS	WT yeast gro inh
O=C1CC[C@@H](OCc2ccccc2)CCN1CC[C@H](Sc1ccccc1)c1ccccc1	/	97	/	98	-6	/
Cc1nonc1C1CCCN1Cc1cn[nH]c1-c1ccc(-c2ccccc2)cc1 (configuration not stated)	1	97	4	105	-3	58*
O=C(CSc1ccc2nnc(-c3ccncc3)n2n1)Nc1nccs1	0	86	1	82	-3	-13
CC(C)CCn1c(N2CCN(c3cccc(Cl)c3)CC2)nc2c1c(=O)[nH]c(=O)n2C	1	95	4	99	1	62*
CCN1CCN(CCOc2ccccc2OCc2ccccc2)CC1	1	102	2	110	-5	5
Cc1ccc(CNc2oc(-c3ccco3)nc2S(=O)(=O)c2ccccc2)cc1	1	98	0	88	1	63*
COc1ccccc1NC(NC(=O)c1cccnc1)C(Cl)(Cl)Cl (configuration not stated)	1	85	0	85	-7	25
COc1cccc(C(=O)N/N=C(/c2ccccc2)c2ccccn2)c1	2	105	10	108	4	66*
Cc1ccc2nc(NC(=O)CCNS(=O)(=O)c3cccs3)sc2c1	1	95	8	102	-3	8
CCCOc1ccc(Cc2c(Cl)nc(SC)nc2N(C)C)cc1	1	101	1	122	0	64*
CCn1c(SCC(=O)NC)nnc1C(C)C	0	102	0	94	3	-14
CCn1c(SCC(=O)Nc2ccccc2C)nc2nc3c(cc2c1=O)COC(C)(C)C3	/	96	/	98	-2	/
CC(=O)NCCOc1cccc2ccccc12	0	106	3	100	3	-2
CC(Oc1ccccc1)c1nnc(SCC(=O)NC2CC2)n1C (configuration not stated)	/	93	/	89	-2	/
NC(=O)COC(=O)c1ccccc1OCc1ccccc1	0	96	2	103	-10	-7
COC(=O)c1ccc(N2CCN(C)CC2)c(NC(=O)c2sc3ccccc3c2Cl)c1	/	172*	/	111	22	/
COc1ccc(N(CC(=O)Nc2ccc(C(N)=O)cc2)S(=O)(=O)c2ccc(C)c([N+](=O)[O-])c2)cc1	0	-7.0*	0	102	6	-18
S=C(Nc1cccc(Cl)c1)NC1CC2CCCC(C1)N2C1CCCC1 (configuration not stated)	0	125	0	105	1	-7
Cc1ccc(SCC(=O)OCC(=O)NC2(C#N)CCCCC2)cc1	/	100	/	99	-3	/
CCOC(=O)C1(CCOc2ccccc2)CCN(Cc2nccn2CC)CC1	0	100	0	100	-1	19
O=c1cc(-c2ccccc2Cl)oc2ccc([N+](=O)[O-])c(O)c12	2	97	29	108	-2	64*
C/C(CCc1ccc2c(c1)OCO2)=N\N=C(/N)SC1CC(=O)N(c2ccc(Cl)cc2)C1=O (configuration not stated)	2	105	11	107	6	65*
O=C(COC(=O)CCCOc1ccc(Cl)cc1Cl)Nc1cccc(Cl)c1	8	101	22	104	-1	70*
CN(C)c1ccc(NC(=O)CCN2CCN(c3ccccn3)CC2)cc1	/	99	/	97	0	/
CC1/C(=N/O)CC(c2ccccc2)N(C)C1c1ccccc1 (configuration not stated)	0	101	1	112	12	98*
Cc1ccc(NC(=S)N2CCN(c3ccccc3F)CC2)c(C)c1	/	96	/	101	-6	/
O=C1c2ccccc2C2=Nc3ccccc3SC(c3ccc(Cl)cc3)C12 (configuration not stated)	0	114	0	116	1	83*
O=c1oc(Nc2cccc(F)c2)nc2ccccc12	0	105	15	107	10	78*
